Cneo AK release: Cryptococcus neoformans cell lysis inducers, primary screen, AK release luminescence, single concentration; C. neoformans lysis, adenylate kinase release luminescence, 4 h; normalised: neutral wells 0, clomiphene wells 100; lysis activity, % at 15 µM; AID 651654, 2012; 360,000 tested, 0.2% active;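 active = mean lysis activity across replicates of at least 80%, whatever share of replicates individually reach that level; inactive = mean lysis activity below 80%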
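Material: C. neoformans cells; Schedule: 4 h static compound exposure, 37 °C, read 1 h post-reagent; Measured by: adenylate kinase release luminescence; Read-out: signal increase indicating cell lysis; Controls: Clomiphene as positive lysis control.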
CR mimetic SO: reduction of superoxide in aged yeast, primary screen, HTS; S. cerevisiae aged cells, superoxide DHE fluorescence; stronger effect = lower value; superoxide response (% of plate mean), % at 10 µM; 330,000 tested, 0.18% active; AID 2690, 2010;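 active = superoxide response under a set limit, about three screen SD below normal, cut at about 65% in these data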;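 note: yeast aged for seven days with compound at 30 °C before DHE staining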
PglD inh: C. jejuni PglD acetyltransferase inhibitors, primary screen, biochemical, DTNB colorimetric, single point; UDP-N-acetylbacillosamine N-acetyltransferase PglD (Campylobacter jejuni); purified PglD enzyme, DTNB colorimetric CoA detection; inhibition, % at 12.5 µM; 360,000 tested, 0.098% active; AID 602405, 2012; in the data active = inhibition above about 16%, passing the limit was not always enough
rRNA inh HTS: reduced GFP signal of wild-type E. coli, primary screen, bacterial rRNA inhibitor project, GFP/RFP fluorescence, OD600, single point | AID 720706, 2013 | GFP signal change (wild-type ribosome), % (concentration not given with the values) | 350,000 tested, 1.6% active | E. coli WT GFP vs humanized-ribosome RFP mutants, 24 h; stronger effect = lower value; DMSO median 0, no signal -100;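 active = significant combined selectivity score with lowered wild-type GFP, culture density cut under 30%, mutant RFP and density less affected; inactive = any of these conditions unmet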
SUMO Mot1 rescue: yeast Mot1-301 growth rescue at high temperature, primary screen, SUMOylation pathway inhibitor project, S. cerevisiae, ATP luminescence, 38.5C; S. cerevisiae Mot1-301 growth rescue; percent above DMSO median, 100 means doubled; 320,000 tested, 1% active; AID 2716, 2010; growth rescue, % at 18.8 µM;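 active = every valid replicate shows activation above 250% relative to neutral control wells; inactive = the rest, any valid replicate at or below 250%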
Large screens that a line does not name were inactive. Hits are enriched below; roughly 2.2% of the tested compounds scored in any of these assays.

COc1ccc(CCC(=O)Nc2ccc3c(c2)OCCO3)cc1	none (no result: rRNA inh HTS)
Cn1c(CSCc2ccc(Cl)cc2)n[nH]c1=S	rRNA inh HTS -23.2
COc1ccccc1N1CCN(C(=O)c2cc(-c3ccccc3)on2)CC1	none
C[C@@H]1CN([C@H](C)CO)C(=O)c2cc(NS(=O)(=O)c3ccccc3)ccc2O[C@H]1CN(C)C(=O)NC1CCCCC1	Cneo AK release 96 (no result: CR mimetic SO, SUMO Mot1 rescue)
Cc1ccc(C(=O)Cn2nnc(-c3cccs3)n2)cc1	none (no result: Cneo AK release, PglD inh)
CC(C)(C)NC(=O)CC(CC(=O)O)c1ccccc1 (stereo not given)	none
CCCNC(=O)C[C@H]1C[C@H]2c3cc(NC(=O)COC)ccc3O[C@H]2[C@@H](CO)O1	none (no result: CR mimetic SO, SUMO Mot1 rescue)
CCn1c2ccccc2c2cc(/C=N/n3c(-c4cc(C)[nH]n4)n[nH]c3=S)ccc21	rRNA inh HTS -31 (no result: Cneo AK release, PglD inh)
CC=Cc1ccc2n(c1=O)C[C@@H]1[C@@H](CO)[C@H](C(=O)N3CCCCC3)N(Cc3ccccc3)[C@H]21 (mixture of isomers)	Cneo AK release 105.7 (no result: CR mimetic SO, SUMO Mot1 rescue)
CC(C)NC(=O)N(Cc1ccc(Cl)cc1)Cc1cccs1	rRNA inh HTS -24.1 (no result: Cneo AK release, PglD inh)
CCC(=O)Nc1ccc2c(c1)OC[C@@H](C)N(C(=O)c1cccnc1)C[C@H](C)[C@H](OC)CN(C)C2=O	none (no result: CR mimetic SO, SUMO Mot1 rescue)
CC(C)(C)c1ccc(C(=O)c2cn[nH]c2-c2ccccc2O)cc1	rRNA inh HTS -22
O=C(CCc1nnc(CCCCc2ccccc2)o1)N1CCCC(O)C1 (stereo not given)	SUMO Mot1 rescue 276
CNC[C@H]1Oc2c(NC(=O)Nc3ccc(F)cc3)cccc2C(=O)N([C@H](C)CO)C[C@H]1C	none (no result: CR mimetic SO, SUMO Mot1 rescue)
COc1cc2c(c(OC)c1OC)-c1c(cc3c(c1OC)OCO3)[C@@H](OC(C)=O)[C@H](C)[C@H](C)C2	rRNA inh HTS -42.2
O=C(C1CCOCC1)N1C[C@@H]2[C@H](c3ccccc31)[C@H](CO)N2C(=O)Cc1ccccn1	none (no result: CR mimetic SO, SUMO Mot1 rescue)
CO[C@H]1CN(C)C(=O)c2cc(NS(C)(=O)=O)ccc2OC[C@H](C)N(C)C[C@H]1C	none (no result: CR mimetic SO, SUMO Mot1 rescue)
Cc1c(C2(O)CCCCC2)[nH]c2ccc(C(F)(F)F)cc12	SUMO Mot1 rescue 301
C[C@H]1CN([C@@H](C)CO)C(=O)c2ccccc2-c2ccccc2CO[C@@H]1CN(C)C(=O)[C@@H](Cc1ccccc1)N(C)C	none (no result: CR mimetic SO, SUMO Mot1 rescue)
O=C(C[C@@H]1CC[C@H](NC(=O)c2cccc(F)c2)[C@H](CO)O1)NCCN1CCCC1	none (no result: CR mimetic SO, SUMO Mot1 rescue)
O=C(COC(=O)CCC(=O)c1ccc(F)cc1)NCc1ccccc1Cl	rRNA inh HTS -30.2
Cc1noc(C)c1S(=O)(=O)Nc1ccc2c(c1)C(=O)N([C@@H](C)CO)C[C@H](C)[C@H](CN(C)S(=O)(=O)c1ccc(F)cc1)OCCCC[C@H](C)O2	none (no result: CR mimetic SO, SUMO Mot1 rescue)
COc1ccc(/C=C/C(=O)N2CCN(c3ccccn3)CC2)cc1	rRNA inh HTS -23
O=C(COc1ccc(Cl)cc1)Nc1nnc(-c2ccco2)o1	rRNA inh HTS -35 (no result: Cneo AK release, PglD inh)
CC=Cc1ccc2n(c1=O)C[C@H]1[C@H](CO)[C@@H](C(=O)N3CCOCC3)N(CC3CC3)[C@@H]21 (mixture of isomers)	Cneo AK release 84.0 (no result: CR mimetic SO, SUMO Mot1 rescue)
COc1cc(OC)cc(-c2c(-c3ccc(F)cc3)c3cc(-c4ccc(SC)cc4)ccc3n2C)c1	none
COc1cccc(C2CC(c3cccs3)Nc3ncnn32)c1 (stereo not given)	none (no result: rRNA inh HTS)
O=C(N/N=C/c1ccccc1O)C1SCCCS1	rRNA inh HTS -14 (no result: Cneo AK release, PglD inh)
O=C(c1ccc(Cl)s1)N1CCCC(N2CCN(c3ccc(F)cc3)CC2)C1 (stereo not given)	none
O=C(O)/C=C/C(=O)Nc1ccc2c(c1)C(=O)c1ccccc1C2=O	rRNA inh HTS -35 (no result: Cneo AK release, PglD inh)
COC(=O)CC1C(=O)NCCN1C(=S)NC(=O)C(c1ccccc1)c1ccccc1 (stereo not given)	rRNA inh HTS -25.9 (no result: Cneo AK release, PglD inh)
C[C@H](CO)N1C[C@H](C)[C@@H](CN(C)C(=O)CCCN(C)C)OCCCC[C@H](C)Oc2ccc(NC(=O)Nc3ccc(F)cc3)cc2C1=O	none (no result: CR mimetic SO, SUMO Mot1 rescue)
CCOc1ccc(NC(=O)CN(C)CC(=O)Nc2ccc(Br)cc2F)cc1OCC	rRNA inh HTS -28 (no result: Cneo AK release, PglD inh)
CCC(=O)c1ccc(N2CCN(C(=O)c3ccccc3F)CC2)c(F)c1	none (no result: Cneo AK release, PglD inh)
